Activity calls are given as the source filed them.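 The calls were made as follows, unless noted: active = calcium signal cut by more than 3 SD below the full-agonist control yet still positive, in both repeats and the earlier primary screen; inactive = the rest.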

39 compounds from PubChem BioAssay can be followed below.

Short transient receptor potential channel 4 (Mus musculus), sequence (Q9QUQ5 whole entry, looked up): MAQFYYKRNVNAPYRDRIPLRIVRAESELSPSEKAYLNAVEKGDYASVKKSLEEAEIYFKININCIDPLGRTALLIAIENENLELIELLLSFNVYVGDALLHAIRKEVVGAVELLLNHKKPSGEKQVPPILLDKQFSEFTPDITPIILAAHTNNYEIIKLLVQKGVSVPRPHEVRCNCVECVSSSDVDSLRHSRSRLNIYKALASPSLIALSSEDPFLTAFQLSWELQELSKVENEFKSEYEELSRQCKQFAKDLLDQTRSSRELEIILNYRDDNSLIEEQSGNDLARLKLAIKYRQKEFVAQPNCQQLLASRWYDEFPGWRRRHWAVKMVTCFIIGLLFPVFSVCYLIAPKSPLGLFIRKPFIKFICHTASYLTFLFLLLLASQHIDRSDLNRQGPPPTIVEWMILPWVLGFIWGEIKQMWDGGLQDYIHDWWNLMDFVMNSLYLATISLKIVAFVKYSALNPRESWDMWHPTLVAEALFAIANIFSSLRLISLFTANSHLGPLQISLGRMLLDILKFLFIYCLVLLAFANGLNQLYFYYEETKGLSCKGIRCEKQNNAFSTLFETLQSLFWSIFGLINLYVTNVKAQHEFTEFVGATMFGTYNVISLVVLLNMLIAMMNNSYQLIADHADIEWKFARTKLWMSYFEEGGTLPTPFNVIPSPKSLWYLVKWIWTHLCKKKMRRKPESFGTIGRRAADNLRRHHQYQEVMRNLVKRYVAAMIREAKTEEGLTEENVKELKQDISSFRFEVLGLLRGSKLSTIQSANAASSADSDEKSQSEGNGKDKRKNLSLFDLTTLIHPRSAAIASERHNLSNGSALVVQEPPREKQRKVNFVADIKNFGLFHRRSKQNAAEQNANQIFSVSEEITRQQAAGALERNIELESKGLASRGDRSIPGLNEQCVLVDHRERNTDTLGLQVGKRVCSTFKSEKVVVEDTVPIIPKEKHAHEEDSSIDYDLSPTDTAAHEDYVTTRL

For the first assay, the target named is Short transient receptor potential channel 4 (Mus musculus) (UniProt Q9QUQ5). In words: inhibitors of mouse TRPC4 channel, confirmation, cell-based, Fluo4, HEK293 TRPC4beta/mu-opioid (AID 2636). The following applies: DAMGO, Fluo4 calcium flux, at 10 µM; active compounds read high. In a few lines:
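Assay system: HEK293 cells stably co-expressing mouse TRPC4beta and mu-opioid receptor / Also added: DAMGO agonist, submaximal followed by maximal addition / Compound dosing: single final compound concentration of 10 µM / Times: compound pre-incubation 110 s before DAMGO / Detection: Fluo4 calcium flux fluorescence, kinetic read / Replicates: duplicate wells for each compound, averaged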
For the compound `Cc1cc(/C=C2/C(=N)N3C(=NC2=O)SN=C3S(C)(=O)=O)c(C)n1-c1ccccc1F`, the result was inactive.

A word on the inhibition: it is the drop in the measured response relative to a control, in per cent. Consider `Cc1ccc(O)c(CNc2nc3ccccc3[nH]2)c1`, for which the inhibition was 96% (active).

Take `CC(Oc1ccc(Cl)cc1Cl)c1nc(-c2ccccn2)no1` (stereo not drawn): the inhibition was 89% (active).

Regarding `Fc1ccccc1COc1ccccc1CNCc1ccncc1`, the inhibition was 79% (active).

In the case of `CC12CC3(C)CC(C)(C1)CC(NC(=O)N1CCCC1)(C2)C3`, the inhibition was 76% (active).

For `Clc1cccc(COn2c(-c3ccc(Cl)cc3Cl)nc3ncccc32)c1`, the inhibition is 83% (active).

For `CC1CCN(CCCOc2ccc(OCc3ccccc3)cc2)CC1`, the inhibition was 96% (active).

As for `CCN(CC)C(=O)C1CCCN(Cc2cccc(Oc3ccccc3)c2)C1` (stereo not drawn), the inhibition is 93% (active).

Regarding `O=C(O)c1ccc(NC(=S)NC(=O)c2ccc(-c3ccccc3)cc2)cc1`, the inhibition was 64% (active).

Regarding `Cc1ccc(C)c2[nH]c(=O)c(CN(Cc3nnnn3C3CCCCC3)CC3CCCO3)cc12` (stereo not drawn), the inhibition was 78% (active).

Take `CC(C)CN(CC(C)C)c1nc(N)c(C#N)c(CC#N)c1C#N`: the inhibition is 85% (active).

As to `CC(C)Oc1cccc(C(=O)C2CCCN(Cc3cnn(C(C)C)c3)C2)c1` (stereo not drawn), the inhibition was 93% (active).

In the case of `Cc1ccc(O)c(Sc2cc(C)ccc2O)c1`, the inhibition is 97% (active).

Regarding `Cc1cccc(Cn2c(C(C)(C)C)cc3cccnc32)c1`, the inhibition is 95% (active).

As for `Cc1cc(N2CCC(C)CC2)nc2cccc(O)c12`, the inhibition was 95% (active).

For the compound `CSCCNCc1cn(-c2ccc(F)cc2F)nc1-c1ccccc1C`, the inhibition is 91% (active).

For the compound `CC(/C=C1\SC(=S)N(C(C(=O)O)C(C)C)C1=O)=C\c1ccccc1` (stereo not drawn), the inhibition is 99% (active).

For the compound `CCN(CC)CCn1c2ccccc2c2cnc(N)c(C#N)c21`, the inhibition was 82% (active).

As to `CCOC(=O)C1CCN(CC(O)COc2ccc(C(C)(C)C)cc2)CC1` (stereo not drawn), the outcome was inactive.

Regarding `CCOC(=O)c1oc2ccccc2c1CN1CCCCC1`, the inhibition was 91% (active).

As to `CC(C)Cc1cc(CN2CCCC(CO)(Cc3cccc(Cl)c3)C2)[nH]n1` (stereo not drawn), the inhibition was 91% (active).

As to `CCCCOc1ccc(CSCCN=C(N)N)cc1`, the inhibition was 88% (active).

For the compound `N#Cc1c(NC(=O)C2CC(Cl)=CCC2C(=O)O)sc2c1CCCCC2` (stereo not drawn), the inhibition is 51% (active).

As for `Cc1ccccc1C(=O)NC1CC2CCC(C1)N2Cc1ccccc1` (stereo not drawn), the inhibition is 68% (active).

On to `COc1ccc(/C=C2\SC(=S)N(C(Cc3ccccc3)C(=O)O)C2=O)cc1` (stereo not drawn), for which the inhibition is 88% (active).

For the compound `Cc1cc(NCc2ccccc2)nc(N2CCOCC2)n1`, the inhibition was 95% (active).

For `CCCc1nc(SC2CCCC2)c2c(=O)n(C)c(=O)n(C)c2n1`, the outcome was inactive.

For `Fc1ccccc1Sc1ccccc1CNC1=NCCN1`, the inhibition was 93% (active).

Turning to `CCc1nc2ccccc2n1Cc1ccccc1OC`, the inhibition was 66% (active).

In the case of `CSc1nc(N2CCOCC2)c2c3c(sc2n1)CCCC3`, the inhibition was 75% (active).

`COc1cccc(CNC(=O)CCC2CCCN(Cc3cc(Cl)ccc3O)C2)c1` (stereo not drawn): the inhibition is 93% (active).

As to `CCOC(=O)C1(Cc2ccccc2C)CCCN(Cc2ccc(NC(C)=O)cc2)C1` (stereo not drawn), the inhibition was 83% (active).

For the compound `CCn1c(NCc2c[nH]c3ccccc23)nc2ccccc21`, the inhibition is 89% (active).

Consider `O=C(c1ccc2c(c1)OCO2)C1CCCN(Cc2ccccc2OC(F)F)C1` (stereo not drawn), for which the inhibition is 89% (active).

In the case of `CC(C)(C)c1cc2cccnc2n1Cc1ccccc1`, the inhibition was 95% (active).

Take `Cc1cccc(C)c1-n1cccc1/C=C1\SC(=S)N(c2cccc(C(=O)O)c2)C1=O`: the inhibition is 89% (active).

With `COc1ccc2nc(NCc3ccccc3)[nH]c2c1`, the inhibition was 94% (active).

Regarding `Cc1ccc(C(=O)NC(=S)Nc2c(C)ccc3nsnc23)cc1`, the inhibition is 86% (active).

Take `Cc1ccccc1N1CC(O)(c2cccs2)[N+]2=C1CCCC2` (stereo not drawn): the outcome was inactive.

The target is the same in another assay. In words: inhibitors of mouse TRPC4 channel, confirmation, cell-based, second round, Fluo4, HEK293 TRPC4beta/mu-opioid, 1 µM (AID 2637;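 active = calcium signal ratio cut to more than 3 SD under the fully stimulated control mean yet still positive, in both repeats and the primary screen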;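 as to inhibition: percent of integrated ratio relative to wells lacking test compound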). The following applies: Fluo4 calcium flux, DAMGO, at 1 µM; active compounds read high. Summed up: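 Test system: HEK293 stable line co-expressing TRPC4beta and mu-opioid receptor | Probe or stimulus: Sequential submaximal then maximal DAMGO stimulation | Dosing: 1 µM single point | Timing: Fluo4 loading 45 min at room temperature, compound 110 s | Signal: Fluo4 calcium fluorescence, kinetic real-time read after baseline | Controls: ECmax and compound-free wells | Repeats: Duplicates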
For orientation: Calcium assays in cells follow changes in intracellular calcium, usually with a dye or a luminescent sensor.
On to `Cc1cc(/C=C2/C(=N)N3C(=NC2=O)SN=C3S(C)(=O)=O)c(C)n1-c1ccccc1F`, for which the outcome was inactive.

Turning to `Cc1ccc(O)c(CNc2nc3ccccc3[nH]2)c1`, the inhibition was 76% (active).

On to `CC(Oc1ccc(Cl)cc1Cl)c1nc(-c2ccccn2)no1` (stereo not drawn), for which the inhibition was 53% (active).

Consider `Fc1ccccc1COc1ccccc1CNCc1ccncc1`, for which the result was inactive.

As for `CC12CC3(C)CC(C)(C1)CC(NC(=O)N1CCCC1)(C2)C3`, the outcome was inactive.

As for `Clc1cccc(COn2c(-c3ccc(Cl)cc3Cl)nc3ncccc32)c1`, the inhibition was 45% (active).

Consider `CC1CCN(CCCOc2ccc(OCc3ccccc3)cc2)CC1`, for which the outcome was inactive.

Turning to `CCN(CC)C(=O)C1CCCN(Cc2cccc(Oc3ccccc3)c2)C1` (stereo not drawn), the inhibition is 53% (active).

As for `O=C(O)c1ccc(NC(=S)NC(=O)c2ccc(-c3ccccc3)cc2)cc1`, the outcome was inactive.

In the case of `Cc1ccc(C)c2[nH]c(=O)c(CN(Cc3nnnn3C3CCCCC3)CC3CCCO3)cc12` (stereo not drawn), the result was inactive.

Turning to `CC(C)CN(CC(C)C)c1nc(N)c(C#N)c(CC#N)c1C#N`, the outcome was inactive.

With `CC(C)Oc1cccc(C(=O)C2CCCN(Cc3cnn(C(C)C)c3)C2)c1` (stereo not drawn), the inhibition was 47% (active).

Consider `Cc1ccc(O)c(Sc2cc(C)ccc2O)c1`, for which the outcome was inactive.

For `Cc1cccc(Cn2c(C(C)(C)C)cc3cccnc32)c1`, the inhibition is 72% (active).

Regarding `Cc1cc(N2CCC(C)CC2)nc2cccc(O)c12`, the inhibition is 83% (active).

As for `CSCCNCc1cn(-c2ccc(F)cc2F)nc1-c1ccccc1C`, the outcome was inactive.

Consider `CC(/C=C1\SC(=S)N(C(C(=O)O)C(C)C)C1=O)=C\c1ccccc1` (stereo not drawn), for which the result was inactive.

Take `CCN(CC)CCn1c2ccccc2c2cnc(N)c(C#N)c21`: the outcome was inactive.

`CCOC(=O)C1CCN(CC(O)COc2ccc(C(C)(C)C)cc2)CC1` (stereo not drawn): the outcome was inactive.

Turning to `CCOC(=O)c1oc2ccccc2c1CN1CCCCC1`, the outcome was inactive.

For `CC(C)Cc1cc(CN2CCCC(CO)(Cc3cccc(Cl)c3)C2)[nH]n1` (stereo not drawn), the outcome was inactive.

As for `CCCCOc1ccc(CSCCN=C(N)N)cc1`, the inhibition is 42% (active).

For the compound `N#Cc1c(NC(=O)C2CC(Cl)=CCC2C(=O)O)sc2c1CCCCC2` (stereo not drawn), the outcome was inactive.

`Cc1ccccc1C(=O)NC1CC2CCC(C1)N2Cc1ccccc1` (stereo not drawn): the inhibition is 47% (active).

As for `COc1ccc(/C=C2\SC(=S)N(C(Cc3ccccc3)C(=O)O)C2=O)cc1` (stereo not drawn), the result was inactive.

For `Cc1cc(NCc2ccccc2)nc(N2CCOCC2)n1`, the inhibition was 40% (active).

As to `CCCc1nc(SC2CCCC2)c2c(=O)n(C)c(=O)n(C)c2n1`, the outcome was inactive.

As for `Fc1ccccc1Sc1ccccc1CNC1=NCCN1`, the inhibition is 68% (active).

As to `CCc1nc2ccccc2n1Cc1ccccc1OC`, the inhibition is 48% (active).

For `CSc1nc(N2CCOCC2)c2c3c(sc2n1)CCCC3`, the outcome was inactive.

Take `COc1cccc(CNC(=O)CCC2CCCN(Cc3cc(Cl)ccc3O)C2)c1` (stereo not drawn): the result was inactive.

In the case of `CCOC(=O)C1(Cc2ccccc2C)CCCN(Cc2ccc(NC(C)=O)cc2)C1` (stereo not drawn), the result was inactive.

Turning to `CCn1c(NCc2c[nH]c3ccccc23)nc2ccccc21`, the result was inactive.

As to `O=C(c1ccc2c(c1)OCO2)C1CCCN(Cc2ccccc2OC(F)F)C1` (stereo not drawn), the result was inactive.

Consider `CC(C)(C)c1cc2cccnc2n1Cc1ccccc1`, for which the inhibition is 70% (active).

On to `Cc1cccc(C)c1-n1cccc1/C=C1\SC(=S)N(c2cccc(C(=O)O)c2)C1=O`, for which the outcome was inactive.

Regarding `COc1ccc2nc(NCc3ccccc3)[nH]c2c1`, the inhibition is 50% (active).

As for `Cc1ccc(C(=O)NC(=S)Nc2c(C)ccc3nsnc23)cc1`, the inhibition is 45% (active).

Take `Cc1ccccc1N1CC(O)(c2cccs2)[N+]2=C1CCCC2` (stereo not drawn): the outcome was inactive.
